# Sampled rows, rich in hits. Any-hit rate of the full collection: about 2.5%.
# GRK2 inh: blocks RNA aptamer binding to human GRK2; P25098; bead flow cytometry, FAM-aptamer displacement from GRK2; inhibition of aptamer binding, % at 10 µM; 330,000 tested, 0.59% active; AID 488847;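 active = inhibition of aptamer binding above 40%, roughly 3 SD of noise, on plates passing a quality check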;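 also: median bead fluorescence of bound FAM aptamer so fluorescent compounds give negative values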
# Beta2AR agonist: agonists of human beta-2 adrenergic receptor inducing internalization. response, % (test concentration not listed). 340,000 tested, 0.43% active. Am2.2-beta2AR cells, FAP receptor internalization, flow cytometry;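 active = response above a set limit, near 3 SD of response in nonfluorescent compounds, cut at about 42% in these data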
# Target sequence (P07550 whole entry, looked up): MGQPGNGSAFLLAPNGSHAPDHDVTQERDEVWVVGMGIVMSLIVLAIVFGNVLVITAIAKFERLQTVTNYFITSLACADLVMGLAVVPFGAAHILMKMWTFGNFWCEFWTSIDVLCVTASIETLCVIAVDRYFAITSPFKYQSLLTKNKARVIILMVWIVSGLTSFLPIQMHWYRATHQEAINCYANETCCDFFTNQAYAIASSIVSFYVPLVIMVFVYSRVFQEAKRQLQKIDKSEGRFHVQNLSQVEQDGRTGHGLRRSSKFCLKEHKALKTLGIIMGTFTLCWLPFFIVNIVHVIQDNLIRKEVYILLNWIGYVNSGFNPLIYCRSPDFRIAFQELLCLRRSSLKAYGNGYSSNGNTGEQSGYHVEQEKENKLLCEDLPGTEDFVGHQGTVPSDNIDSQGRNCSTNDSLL
# ABHD5-PLIN5 inh: inhibitors of human ABHD5-perilipin-5 interaction; Split G. princeps luciferase complementation, luminescence, 4 h; inhibition, % at 4 µM; 360,000 tested, 0.78% active; AID 602281;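 active = inhibition above the mean inhibition across every tested compound plus 3 SD, cut at about 22% in these data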
# NadD block: blocks S. aureus nicotinate mononucleotide adenylyltransferase. inhibition, % at 20 µM. 360,000 tested, 0.78% active. purified NadD enzyme, colorimetric absorbance read-out; in the data active = inhibition above about 26%
# SENP1 FRET inh: SENP1 (human) catalytic domain inhibition | 360,000 tested, 0.21% active | inhibition, % at 10 µM | recombinant SENP1 catalytic domain, CyPet-SUMO1-YPet FRET cleavage | AID 624204;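 active = inhibition at least 30% at 10 µM, raw YFP signal under a set limit, fluorescence ratio 0.5 to 1.5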
#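 Assay system: hSENP1 catalytic domain, recombinant. Amount: SENP1 enzyme, 20 pM final. Schedule: 50 min reaction, RT, dark. Technique: FRET, CFP and YFP emission. Control set: no-enzyme wells low, DMSO-plus-enzyme wells high control.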
# ABHD5 PLIN5 conf: confirmation of human ABHD5-PLIN5 interaction inhibitors; shares compounds with ABHD5-PLIN5 inh; 2,200 tested, 67% active; inhibition, % at 4 µM; biochemical ABHD5-PLIN5 interaction, luminescence; in the data active = inhibition above about 23%
# HNF4 counter: HNF4 split-luciferase signal hit, counter-screen | shares compounds with ABHD5-PLIN5 inh | HNF4 dimerization, luminescence, biochemical | inhibition, % at 4 µM | 2,200 tested, 77% active | AID 651674;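 active = mean inhibition across replicate wells exceeding the computed hit threshold, cut at about 13% in these data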;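 also: light from luciferase halves that rejoin when HNF4 fusion proteins dimerize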
# Hits are given with their value; . = inactive; / = not tested or not shown.
SMILES,GRK2 inh,Beta2AR agonist,ABHD5-PLIN5 inh,NadD block,SENP1 FRET inh,ABHD5 PLIN5 conf,HNF4 counter
COc1ccc(NC(=O)COC(=O)CN2C(=O)C3CCCCC3C2=O)cc1OC (stereo not drawn),.,.,.,.,.,/,/
CCc1c(C)nc2ncnn2c1N1CCC(C(=O)NCc2cccs2)CC1,.,.,.,.,.,/,/
O=C(Cn1cc(/C=C\[N+](=O)[O-])c2ccccc21)Nc1ccccc1,.,84,27,.,.,96,83
Cc1ccccc1-n1c(=O)cc(N2CCN(C(=O)c3ccco3)CC2)[nH]c1=O,.,.,24.9,.,.,.,.
CCN(C(=O)COC(=O)c1cccc(S(=O)(=O)N2CCOCC2)c1)C1CCS(=O)(=O)C1 (stereo not drawn),.,.,.,.,.,/,/
O=C(CC1C(=O)NCCN1Cc1ccoc1)NCCc1ccc(Cl)cc1 (stereo not drawn),.,.,38,.,.,.,16
CCOC(=O)CS(=O)(=O)c1ccccc1,.,.,.,.,.,/,/
CN(C)CCCN(C(=O)c1ccc2c(c1)CCCC2)c1nc2ccc(Cl)cc2s1,.,.,28,.,.,.,.
COc1ccccc1-c1cc(SC)c(C#N)c(=O)o1,.,.,66.7,.,.,89.2,92.6
Cc1cccc(C(=O)O[C@@H]2[C@H](Cc3ccccc3)NS(=O)(=O)[C@H]3C[C@@H]4C=C[C@]23O4)c1,.,.,.,.,.,/,/
O=C(c1ccc(F)cc1)N1CCC(C(=O)N2CCN(S(=O)(=O)c3cccc(F)c3)CC2)CC1,.,.,.,.,.,/,/
Cc1nc2nc(C)n(CCN3CCOCC3)c(=O)c2c(-c2cccc([N+](=O)[O-])c2)c1C(=O)CCCCCCCCCCN1CCC(c2ccccc2)(c2ccccc2)CC1,/,.,42,.,.,.,.
COCCN1CC(CNC(=O)c2cc(COc3ccccc3SC)on2)CC1=O (stereo not drawn),.,.,.,.,.,/,/
N#Cc1ccccc1Cn1cc(/C=C/[N+](=O)[O-])c2ccccc21,.,95,69,.,.,100,96
CCC(=O)Nc1cccc(C(=O)/C=C/c2ccc(F)cc2)c1,.,.,46,.,.,92,85
COc1ccc([C@H]2CC(=O)C=C(c3cc(Cl)ccc3C)C2)cc1,.,.,.,.,.,/,/
N#C/C(=C\Nc1ccccc1SC(F)(F)F)c1nc(-c2ccc(Cl)cc2)cs1,.,.,.,.,.,/,/
CCc1ccc(/C=C/C(=O)c2c(C)cc(C)[nH]c2=O)cc1,.,.,29,.,.,48,29
CCCCn1c(N)c(N(CC)C(=O)C2=NN(c3ccccc3)C(=O)CC2)c(=O)[nH]c1=O,.,.,.,.,.,/,/
O=C(/C=C/c1cccc(Cl)c1)c1nc2ccccc2[nH]1,.,.,61.1,.,.,98.2,98.9
CCN(c1ccccc1)S(=O)(=O)c1cccc(C(=O)NCCOc2ccccc2OC)c1,/,.,.,.,.,/,/
C#CCN(C[C@H]1[C@H](OC(=O)Nc2c(C)noc2C)[C@H](OC(=O)Nc2c(C)noc2C)C[C@H]2C(=O)N(c3ccccc3)C(=O)[C@@H]12)S(=O)(=O)c1ccc(C)cc1,/,/,.,.,.,/,/
O=C(NCc1ccccc1Cl)c1cc2c(s1)CS(=O)(=O)C2,.,.,.,.,.,/,/
O=C(CN1CCOCC1)Nc1ccc(Cl)cn1,.,.,.,.,.,/,/
COc1ccc(-c2cc(C(F)(F)F)nc(S(=O)(=O)CCCC(=O)Nc3cccnc3Cl)n2)cc1OC,/,.,24,.,.,33,50
SMILES,GRK2 inh,Beta2AR agonist,ABHD5-PLIN5 inh,NadD block,SENP1 FRET inh,ABHD5 PLIN5 conf,HNF4 counter
O=C(NCc1ccccc1)C(c1cccc2ccccc12)n1c(=O)c(-c2ccccc2)nc2ccccc21 (stereo not drawn),/,/,.,/,.,/,/
O=C1N[C@@H](Cc2c[nH]c3ccccc23)COC(=O)[C@@H](Cc2ccc(F)cc2)C/C=C\C[C@H]1CC(=O)N(CCO)Cc1ccccc1,.,.,.,.,.,/,/
CC1CCCCN1Cc1c(O)ccc2c(=O)c(-c3nc4ccccc4s3)c(N)oc12 (stereo not drawn),.,.,29.4,.,.,.,.
CC1CCCCN1S(=O)(=O)c1ccc(C(=O)N(CCCN(C)C)c2nc3ccc(Br)cc3s2)cc1 (stereo not drawn),.,.,24,.,.,.,.
CCc1c(-c2cccc(Cl)c2)ncn1Cc1cccc(-c2ccccc2)c1,/,/,.,/,.,/,/
Cc1ccc2c(c1)/C(=C/c1ccc(F)cc1)C(=O)N2,.,.,34.2,.,.,45.4,35.6

# Assay outcomes as filed in PubChem.
